Experimental findings from ChEMBL document CHEMBL1148339, “Synthesis, structure-activity relationships, and drug resistance of beta-d-3'-fluoro-2',3'-unsaturated nucleosides as anti-HIV Agents” (J Med Chem, 2004) are described below.

In this assay the target is T1, Adenosine deaminase (Bos taurus) (UniProt P56658).
T1 sequence (whole entry): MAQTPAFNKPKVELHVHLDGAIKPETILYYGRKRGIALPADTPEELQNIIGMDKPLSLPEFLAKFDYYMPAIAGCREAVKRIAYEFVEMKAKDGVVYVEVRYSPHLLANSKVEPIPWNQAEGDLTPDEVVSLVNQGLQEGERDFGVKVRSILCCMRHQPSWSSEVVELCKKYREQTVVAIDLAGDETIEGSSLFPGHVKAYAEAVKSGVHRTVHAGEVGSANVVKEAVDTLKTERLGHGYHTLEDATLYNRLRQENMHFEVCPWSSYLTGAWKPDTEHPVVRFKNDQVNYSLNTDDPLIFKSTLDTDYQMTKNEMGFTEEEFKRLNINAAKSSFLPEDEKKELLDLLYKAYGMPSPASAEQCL
Description: Kcat/KM of compound against adenosine deaminase (ADA) was determined. The gist of the method: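 Deamination by calf intestinal mucosa adenosine deaminase (0.15 units, MW 33 000, in 2 mL) in phosphate buffer pH 7.4 at 25 °C, substrate 15–100 μM, monitored by UV at 265 nm. Initial rates from graphical fitting of concentration vs time; Vmax and KM from Lineweaver–Burk plot, kcat calculated from enzyme amount.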

With `Nc1ncnc2c1ncn2[C@@H]1O[C@H](CO)[C@@H](O)[C@H]1O`, the k cat/Km was found to be 3.1e+06 M⁻¹ s⁻¹.
